APJ ag – agonists of human apelin receptor APJ, primary screen, CHO-K1 cells, PathHunter beta-arrestin, luminescence; P35414; 0% DMSO wells, 100% apelin; activation, % at 20 µM; 330,000 tested, 0.11% active;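 active = activation more than six SD over the plate average, tested at 20 µM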;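 also: 0% = DMSO alone and 100% = apelin-13 at 10 nM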
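assay system = CHO-K1 APJ beta-arrestin complementation cell line | input = cell density 1000 per well | dosing = compound 20 µM once, DMSO 1% | timing = compound 90 min 25 °C, reagent 1 h | measured by = luminescence from split beta-galactosidase complementation, Galacton Star/Emerald II substrate | read-out basis = APJ agonist activity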
APJ antagonist – antagonists of human apelin receptor APJ, primary screen, CHO-K1 cells, beta-arrestin complementation, luminescence | inhibition, % at 20 µM | 330,000 tested, 0.32% active | AID 2521, 2010;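 active = inhibition above about 40% at 20 µM, limit read from the data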;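 also: cells challenged with 10 nM apelin-13 agonist together with compound; plate controls were apelin-13 plus DMSO wells for no effect and DMSO wells lacking apelin-13 for full effect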
EBI2 block – EBI2 receptor antagonists, beta-arrestin recruitment, primary screen, cell-based, luminescence, 7a,25-OHC stimulation, uHTS | G-protein coupled receptor 183 (Homo sapiens), P32249 | 7a,25-OHC stimulated | inhibition, % at 5 µM | 360,000 tested, 0.81% active; in the data active = inhibition above about 38%;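 also: enzyme fragment complementation signal reports receptor beta-arrestin coupling in cells; 0% = agonist plus DMSO wells and 100% = wells without agonist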
Target sequence (P32249 whole entry, looked up, the tested form may be a part): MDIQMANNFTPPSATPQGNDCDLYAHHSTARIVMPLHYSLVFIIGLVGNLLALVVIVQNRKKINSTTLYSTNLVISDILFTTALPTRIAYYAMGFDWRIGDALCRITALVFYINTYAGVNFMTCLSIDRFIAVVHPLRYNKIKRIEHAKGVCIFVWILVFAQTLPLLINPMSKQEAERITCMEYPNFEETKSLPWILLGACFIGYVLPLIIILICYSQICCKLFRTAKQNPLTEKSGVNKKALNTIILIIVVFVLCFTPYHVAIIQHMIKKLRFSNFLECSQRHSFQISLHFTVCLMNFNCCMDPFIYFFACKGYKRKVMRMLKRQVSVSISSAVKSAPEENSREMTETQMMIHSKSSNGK
CXCR6 block – CXCR6 receptor inhibitors, primary screen, cell-based, beta-arrestin, luminescence, CHO-K1 PathHunter, 1536-well. 360,000 tested, 0.36% active. AID 602244, 2012. inhibition, % at 20 µM. C-X-C chemokine receptor type 6 (Homo sapiens), O00574; in the data active = inhibition above about 34%, passing the limit was not always enough;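 also: antagonist mode with CXCL16 agonist at 10 nM final; 0% = 10 nM CXCL16 with DMSO and 100% = unstimulated wells without agonist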
CCR6 antagonist – CCR6 receptor antagonists, primary screen, cell-based, CHO-K1, luminescence, beta-arrestin, uHTS; C-C chemokine receptor type 6 (Homo sapiens), P51684; CHO-K1 CCR6 PathHunter beta-arrestin, CCL20-stimulated; inhibition, % at 20 µM; 340,000 tested, 0.49% active; AID 493098, 2011;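 active = compounds whose inhibition of the agonist-driven luminescence signal at 20 µM reaches about 50%, limit read from the data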;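 also: cells stimulated with CCL20 at 14 nM final; plate controls were DMSO with CCL20 for no effect and DMSO without agonist for full effect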
B2AR ag – beta2AR agonists driving receptor internalization, primary screen, cell-based, FAP fluorogen, flow cytometry | Am2.2-beta2AR cells | response, % (test concentration not listed) | 340,000 tested, 0.43% active | AID 504454, 2011;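 active = response above a set limit, near 3 SD of response in nonfluorescent compounds, cut at about 42% in these data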
The depositor's hits bear a star; x = no result shown. The list is not random: actives were taken first. Their share in the collection is about 1.8%.

SMILES | APJ ag | APJ antagonist | EBI2 block | CXCR6 block | CCR6 antagonist | B2AR ag
CCOc1ccccc1-c1c2cc(O)c(=O)cc-2oc2cc(O)c(O)cc12 | x | x | -1 | 27 | 56* | -247
O=C(/C=C/c1cccs1)c1ccc(NC(=O)c2cccc(Br)c2)cc1 | -2 | -16 | 58* | 11 | 14 | 11
Cc1nn(Cc2c(F)c(F)c(F)c(F)c2F)c(C)c1NC(=O)c1ccc(COc2ccccc2Cl)cc1 | x | x | 8 | -3 | -7 | -2
CCOc1cc(C=O)c(Br)cc1OC1CCCC1 | 3 | 9 | -1 | 2 | -8 | 44*
O=C(NC(=S)Nc1ccc(C(=O)N2CCOCC2)cc1)c1ccc([N+](=O)[O-])cc1 | -5 | 9 | -2 | 30 | 63* | -11
CC(C)C[C@H]1COc2cccc(N3CCSCC3)c2S(=O)(=O)N1 | x | x | -2 | 3 | x | x
Cc1cc(Cl)n2c(nc3ccccc32)c1C#N | x | x | -11 | 12 | 17 | 99*
Cc1cc(Br)c2c(c1)/C(=C/C(=O)c1cccs1)C(=O)N2 | 2 | -52 | 34 | -2 | 2 | 3
O=C(CN1C(=O)CCOc2ccccc21)Nc1ccc(Cl)c(S(=O)(=O)N2CCOCC2)c1 | 0 | 6 | -5 | -2 | 0 | -5
COc1ccc(-c2sc3ccc(OC)cc3c2-c2ccc(OCCN3CCOCC3)cc2)cc1 | x | x | 52* | -4 | 28 | 1
S=C(Nc1ccccc1)Nc1cc(Cl)ccc1Oc1ccccc1 | -3 | 13 | -2 | 5 | 93* | -2
CCOC(=O)c1ccc(N=c2sc(C(=O)OC)cc(=O)n2C2CC2)cc1 | 1 | 3 | 35 | 1 | 3 | -3
COc1ccc2[nH]c3c(c2c1)CCN1C(=O)C(CC(=O)NCCCn2ccnc2)C[C@H](C(=O)N2CCOCC2)[C@@]31C (some centres not stated) | x | x | -13 | -8 | 17 | -14
CCN(CC)S(=O)(=O)c1ccc2oc(C(=O)NCc3ccc(F)cc3)c(C)c2c1 | 0 | -1 | 50* | 5 | 11 | 7
COc1ccc(Cc2nc3c([nH]2)c(=O)n(C)c(=O)n3C)cc1OC | x | x | 2 | -4 | 7 | 9
CCC(C)C1=CC(=Nc2c(C)n(C)n(-c3ccccc3)c2=O)C=C(C(C)CC)C1=O (configuration not stated) | -6 | 9 | 33 | 33 | 51* | -3
Cc1c(C(=O)NC(=S)Nc2ccc(NC(=O)c3cccs3)cc2)cccc1[N+](=O)[O-] | -6 | 21 | -4 | 17 | 58* | -3
Cc1cccc(NC(=O)C2CCN(C(=O)c3ccc(F)cc3)CC2)n1 | -6 | 10 | 0 | 9 | -6 | 3
O=C(/C=C/c1cccc(Cl)c1)Nc1ncccn1 | -2 | 17 | -5 | -4 | -2 | -10
COC(=O)c1cc(=O)n(CCc2ccccc2F)c(=Nc2ccc(F)c(Cl)c2)s1 | 5 | 12 | 69* | 0 | 17 | 13
CCOc1ccc(OCCC(=O)NNC(=O)c2cc(OC)c(OC)c(OC)c2)cc1 | 0 | -11 | 4 | -6 | 3 | 83*
CCC(=O)N1CCC1(C)C(=O)NCc1ccccc1SC (configuration not stated) | x | x | 1 | -5 | x | x
O=[N+]([O-])c1ccc(/C=N/n2c(C3CCCCC3)n[nH]c2=S)cc1 | -2 | 16 | 12 | 20 | 56* | 6
CC(=NNc1nc2ccccc2o1)c1ncccn1 | x | x | 55* | -7 | 1 | 5
O=C(C1=C[C@@H](c2ccc(C(F)(F)F)cc2)C[C@@H](OCc2ccc(CO)cc2)O1)N1CCN(Cc2ccc3c(c2)OCO3)CC1 | 7 | 0 | 36 | 6 | 7 | 11
SMILES | APJ ag | APJ antagonist | EBI2 block | CXCR6 block | CCR6 antagonist | B2AR ag
CC(=O)c1cnn(-c2ccccc2)c1C | -4 | 18 | -1 | -2 | 17 | -1
O=C(NCc1nnnn1-c1ccc(F)cc1)C(=O)c1c[nH]c2ccccc12 | x | x | -3 | -5 | x | x
CCOc1ccc(NC(=S)Nc2ccc3nsnc3c2)cc1 | -3 | -3 | 53* | -3 | 21 | 10
Cc1ccc(OCCNC(=O)C2CCCCC2)cc1 | -1 | 11 | 38 | 0 | -2 | -6
COc1ccccc1/C=N/Nc1cc(C)nc2ccc(C)cc12 | 4 | -32 | -9 | -2 | 5 | -2
CCN1C(=O)/C(=C/C=C2\N(CC)c3cc(S(=O)(=O)N(C)C)ccc3N2c2ccccc2)SC1=S | -5 | 27 | 34 | 52* | 67* | -109
COC(=O)c1c(C)oc2ccc(N(C(=O)Oc3ccccc3)S(=O)(=O)c3ccc(Cl)c([N+](=O)[O-])c3)cc12 | 5 | -32 | -10 | -3 | 3 | 60*
CC(=O)c1c(N)[nH]c(-c2ccccc2)nc1=S | -9 | 24 | 0 | 16 | 57* | 3
CCOC(=O)N1CCC(n2c(=S)[nH]c3cc(OCC)c(OCC)cc3c2=O)CC1 | -2 | 12 | 60* | -4 | 7 | -3
Cc1ccc(C(=O)N2CCC(C(=O)NC3CCCCCC3)CC2)cc1 | -1 | 5 | 10 | 5 | 12 | -2
COc1ccccc1CNC(=O)COC(=O)CSc1ccc(F)cc1 | -1 | -56 | -8 | -2 | 5 | 1
CCOC(=O)c1c(N2C(=O)C=CC2=O)sc(C)c1C | 1 | -5 | 1 | 61* | x | 7
Cc1cccc2c1c1ccc3c(c1n2C)C(=O)C=CC3=O | x | x | -3 | 44* | 89* | 89*
COc1ccc(S(=O)(=O)Oc2ccc3ccccc3c2)cc1 | -2 | -8 | -5 | 6 | 5 | -6
Cc1cccc(NC(=O)c2ncn3c2C(=O)N(C)CC3)c1 | x | x | -1 | 0 | x | x
CC1=NN(C(=O)c2ccc(Cl)cc2)C(O)(c2ccccc2)C1 (configuration not stated) | -5 | 15 | 1 | 18 | 55* | 2
O=[N+]([O-])c1cc(Cl)cc(/C=N\Nc2ccccn2)c1O | -7 | 20 | 32 | 78* | 74* | 6
CCN(CC)CCN1C(=O)/C(=C\c2ccc(Cl)c([N+](=O)[O-])c2)SC1=Nc1ccc(OC)cc1 | -1 | 21 | 73* | 1 | 25 | 18
COc1cccc2sc(N3CCN(C(=O)c4ccc([N+](=O)[O-])o4)CC3)nc12 | 30 | -143 | 4 | -27 | -13 | 2
